Screening results: PubChem BioAssay, several laboratories
This is a sample that favours compounds with a hit; in the whole collection about 1.3% have one here.
HKDC1 inhibitor: HKDC1 (human) hexokinase inhibition | inhibition, % at 20 µM | 340,000 tested, 0.16% active | recombinant HKDC1, G6PDH/diaphorase resazurin coupled fluorescence | AID 493160;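 active = inhibition above about 35% when tested at 20 µM, limit read from the data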
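Test system: recombinant HKDC1 (HK5) hexokinase enzyme, produced in-house / Doses: 20 µM test compound, 1% DMSO / Timing: 90 min, room temperature / Detection: G6PDH/diaphorase-coupled fluorescence, 1 mM NADP, 100 µM resazurin, 525/613 nm / Control set: DMSO wells with and without enzyme mix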
Diaph inh CS: inhibits diaphorase or chemically oxidizes, flagging diaphorase assay artifacts; inhibition, % at 20 µM; 190,000 tested, 0.69% active; diaphorase resazurin-to-resorufin fluorescence, NADH, 16 min; bacterial (C. kluyveri) enzyme, not human;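 active = primary screen inhibition at 20 µM above a set limit, cut at about 50% in these data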
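System: Diaphorase enzyme from Clostridium kluyveri | Amount: Enzyme working solution with 0.14 U/mL diaphorase | Benchmarks: No-NADH positive control and DMSO neutral control | Signal: Fluorescence of resorufin formed from resazurin, Ex 544/Em 590 nm | Schedule: 16-min room-temperature incubation before reading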
G6PDH CS: counter-screen for G6PDH assay hits: L. mesenteroides G6PDH inhibition; inhibition, % at 5 µM; 200,000 tested, 0.12% active; Purified L. mesenteroides G6PDH, diaphorase/resazurin coupled fluorescence, 45 min; in the data active = inhibition above about 50%
TbHK1 inh: T. brucei hexokinase 1 inhibition. recombinant TbHK1, G6PDH-coupled NADH A340. inhibition, % at 10 µM. 220,000 tested, 0.11% active;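 active = inhibition of 50% or more in the single-dose primary screen; inactive = inhibition below 50%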
PfG6PD inh: PfG6PD (Plasmodium falciparum) enzyme inhibition; PfGluPho enzyme, NADPH resazurin-diaphorase fluorescence; inhibition, % at 20 µM; 350,000 tested, 0.78% active; AID 504690;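 active = inhibition reaching at least a set limit at 20 µM in the primary screen, cut at about 59% in these data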
Hits are given with their value; - = inactive; . = not tested or not shown.

SMILES	HKDC1 inhibitor	Diaph inh CS	G6PDH CS	TbHK1 inh	PfG6PD inh
Nc1ccc(-c2ccc(N)c(C(=O)O)c2)cc1C(=O)O	-	.	.	-	-
CC(=O)c1cc2c(O)c(O)ccc2o1	-	73.5	54.5	-	-
COc1cccc(NS(=O)(=O)c2ccc3c(c2)N(C(C)=O)CCO3)c1	-	.	.	.	-
Cc1ccc(S(=O)(=O)N2CCCCC2)cc1C(=O)NCc1ccc(S(N)(=O)=O)cc1	-	.	.	.	-
CCn1c(O)c(N=NC2=NC(=O)CS2)c2ccccc21	-	65.4	-	-	-
CCOc1ccc(NC(=O)C2CCCN(S(=O)(=O)c3cnc[nH]3)C2)cc1 (centres undefined)	-	.	.	.	-
Cc1cc2nc3s/c(=C/c4ccc(-c5ccccc5C(=O)O)o4)c(=O)n3c2cc1C	-	.	.	.	-
CC1(C)Cc2c(sc(NC(=O)C(=O)N3CCCC3)c2C(=O)O)CO1	-	.	.	.	-
CC(/C=N/n1c(-c2ccco2)n[nH]c1=S)=C\c1ccccc1	-	50	-	-	-
COc1ccc2[nH]c(C)cc(=O)c2c1	-	-	-	-	-
O=c1c2c([N+](=O)[O-])cc([N+](=O)[O-])cc2sn1Cc1ccccc1	-	.	.	.	123.6
O=C(Nc1sc2c(c1C(=O)O)CCC2)c1cccs1	-	-	-	-	-
O=C(c1ccccc1)c1ccc2nc(-c3ccco3)c(-c3ccco3)nc2c1	-	74	-	-	-
COc1cc(C2CC(=O)NC3=C2C(=O)CC(C)(C)C3)cc(OC)c1O (centres undefined)	-	-	50.5	-	-
COc1cccc(-n2c(SCc3cc(=O)oc4cc(O)c(O)cc34)nc3ccccc3c2=O)c1	-	59	-	-	-
CC1CN(Cc2ccccc2)C(=O)NC1=O (centres undefined)	-	.	.	.	-
CCOc1cc2c(C#N)c(N3CCCCC3)nc(N)c2c(N)n1	-	58	-	-	-
COc1cc(CN2CCC(C(=O)N3CCCC(C)C3)CC2)cc(OC)c1O (centres undefined)	-	-	53	-	-
CC(C)c1nc2sc3c(NCc4ccco4)ncnc3c2c2c1COC(C)(C)C2	-	104	-	-	-
CN1CC2(Cc3c1ccc1ccccc31)C(=O)OC(C)(C)OC2=O	-	51	-	-	-
NC(=O)Cn1cc(C(=O)COc2ccccc2)c2ccccc21	.	-	-	-	.
CCN(CC#CCC(O)(c1ccccc1)C1CCCC1)C(C)C (centres undefined)	-	-	-	-	-
O=C1CC(=O)N(Cc2ccco2)C(=S)N1	-	68	-	-	-
O=C(Nc1ccc(N2CCCCC2)c(Cl)c1)c1ccc(N2CCOCC2)c([N+](=O)[O-])c1	-	-	-	-	-
CCCc1cc(-c2nc(N)ncc2-c2ccc3c(c2)OCCCO3)c(O)cc1OC	-	-	-	-	70.9
SMILES	HKDC1 inhibitor	Diaph inh CS	G6PDH CS	TbHK1 inh	PfG6PD inh
CCS(=O)(=O)N1CCCC(C(=O)NCCN2CCC(Cc3ccccc3)CC2)C1 (centres undefined)	-	-	-	-	-
Nc1ccc2[nH]ncc2c1	-	58.5	-	-	-
Cc1ccc(C(=O)Oc2csc(=S)n2C(=O)c2ccc(C)cc2)cc1	-	-	-	-	60
CN1CCC(N(C)C(=O)CCc2nc3ccccc3n2-c2ccccc2)CC1	-	74	-	-	-
O=C(NCc1ccco1)c1sc(=S)n2c1[nH]c(=O)c1ccccc12	-	67	-	-	-
COc1cc(OC)c2c(=O)cc(-c3ccccc3)oc2c1	-	55	-	-	-
CCOC(=O)c1c(-c2cccs2)csc1NC(=O)c1ccco1	-	-	-	-	-
COc1cccc(C(=O)NC2CC3CCCC(C2)N3CC(=O)Nc2ccccc2)c1 (centres undefined)	-	57.5	-	-	-
COc1ccc(C2CCCCCN2Cc2nc3ccccc3c(=O)n2CC(N)=O)cc1 (centres undefined)	-	.	.	.	-
CCOCCn1c(CN(C)Cc2ccccc2)nc2c1c(=O)n(C)c(=O)n2C	-	.	.	.	-
O=c1c2ccccc2ncn1CCOCCOc1cccc(Br)c1	-	-	-	-	-
CC(/C=N/n1c(-c2ccc(Cl)cc2)n[nH]c1=S)=C\c1ccco1	-	53	-	-	-
Clc1ccc(COn2c(-c3ccc(Cl)cc3)nc3ccccc32)cc1	-	-	-	-	-
Cc1ccc(CNC(=O)CN2C(=O)CSc3ccc(S(=O)(=O)N4CCCCC4)cc32)cc1	-	.	.	.	-
CCOc1cc2c(C#N)c(N3CCNCC3)nc(N)c2c(N)n1	-	-	-	-	-
Cc1cccc(OCc2nnc(SC(C)C(=O)O)n2-c2ccccc2)c1 (centres undefined)	-	.	.	.	-
CC(C)N(CC#CCC(O)(c1ccccc1)C1CCCC1)CCO (centres undefined)	-	60	-	-	-
O=C1CCCC2=C1C(c1cccs1)Nc1ccc3ncccc3c12 (centres undefined)	-	-	-	-	-
CC(C)c1nc2sc3c(NCc4ccccc4)ncnc3c2c2c1COC(C)(C)C2	-	58	-	-	-
O=C(O)C/C(=C\c1ccc(N2CCOCC2)c([N+](=O)[O-])c1)c1nc2ccccc2s1	-	.	.	-	-
O=C1/C(=C\c2ccco2)SC(=S)N1C1CCS(=O)(=O)C1 (centres undefined)	-	.	.	-	-
O=C(Nc1ccc2c(c1)N(S(=O)(=O)c1cccs1)CCC2)c1c(F)cccc1F	-	.	.	.	-
Cc1cccc(OCCCC(=O)NCCc2ccccc2)c1	-	-	-	-	-
O=C(O)CCCN1C(=O)/C(=C\c2ccco2)SC1=S	-	59.2	-	-	-
COc1ccccc1NC(=O)CSc1ccc(-c2cccs2)nn1	-	57.4	-	-	-
SMILES	HKDC1 inhibitor	Diaph inh CS	G6PDH CS	TbHK1 inh	PfG6PD inh
O=C1CC(=O)N(Cc2ccco2)C(=O)N1	-	-	-	-	-
Nc1ncc(Br)cc1N=Cc1ccccc1	-	-	-	-	89
Cc1sc(NC(=O)c2sc3nc4c(C)cccc4cc3c2N)c(C#N)c1C	-	59.1	-	-	-
Cc1c(NC(=O)c2cc3nc(-c4ccc(Cl)cc4)cc(C(F)(F)F)n3n2)c(=O)n(-c2ccccc2)n1C	-	-	-	-	-
Cc1ccc(-c2nc3cnccn3c2Nc2ccccc2)o1	-	-	-	-	-
O=Cc1ccc(Sc2nnc(-c3ccccc3)o2)c([N+](=O)[O-])c1	43	-	-	-	94
O=C1C=C(Nc2ccccc2)c2ccccc2C1=O	-	-	-	-	-
COc1ccc(OCc2nc3c4cc(OC)c(OC)cc4nc(=S)n3[nH]2)cc1	-	92	-	-	-
CCOC(=O)c1cc(C)n(-n2cnnc2)c1C	-	-	-	-	-
O=C(COc1ccccc1)c1cn(CC(=O)N2CCCC2)c2ccccc12	-	94	-	-	-
COc1cc(/C=C(\C#N)c2nc3ccccc3s2)cc([N+](=O)[O-])c1O	-	85	-	-	-
CCCCC[C@H](O)/C=C/[C@@H]1[C@@H](C/C=C\CCCC(=O)O)[C@@H](O)C[C@H]1O	-	-	-	-	-
COc1cccc(/C=N/n2c(-c3n[nH]c4c3CCC4)n[nH]c2=S)c1O	-	58	-	-	-
